Measurements from ChEMBL document CHEMBL1137781, “Synthesis and preclinical evaluation of novel PET probes for P-glycoprotein function and expression” (J Med Chem, 2009).

Assays:
Cerebellum [1] = test: Biodistribution in Wistar rat cerebellum at 38+/-8 MBq, iv after 80 mins; format: ADME, organism-based; details: in vivo
Rattus norvegicus [2] = test: AUC in 50 mg/kg cyclosporin A pretreated Wistar rat at 49+/-11 MBq, iv; format: ADME, organism-based, Plasma; parameters: dose 50 mg/kg, route intravenous; details: in vivo
How it was run: (§1)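 Male Wistar rats with a femoral arterial cannula placed under isoflurane. Saline or cyclosporin A (50 mg/kg, commercial solution) given via tail vein, then the [11C] tracer via penile vein. Dynamic microPET over the brain for 76 min, with 14 arterial samples to 60 min. Plasma counted in a γ counter. AUC of whole-brain or plasma SUV over 0-60 min.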

[3] = Biodistribution in Wistar rat bulbus olfactorius at 38+/-8 MBq, iv after 80 mins; format: ADME, organism-based, Olfactory bulb; details: in vivo
Plasma [4] = test: Biodistribution in Wistar rat plasma at 38+/-8 MBq, iv after 80 mins; format: ADME, organism-based; details: in vivo
How it was run: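 Male Wistar rats under isoflurane were given tracer via the penile vein after tail-vein pretreatment with saline or drug. At the end of a 76 min microPET scan the anesthetized animals were terminated. Blood was collected and centrifuged 5 min at 1000g for plasma. Plasma was weighed, γ-counted with decay correction and expressed as SUV (tissue MBq/g × body weight/injected dose).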

Ileum [5] = test: Biodistribution in Wistar rat ileum at 38+/-8 MBq, iv after 80 mins; format: ADME, organism-based; details: in vivo
How it was run: (§2)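 Male Wistar rats (12 h light/dark, chow ad libitum) were fitted with a femoral arterial cannula under isoflurane. They were pretreated via tail vein with saline, cyclosporin A (50 mg/kg), or nonradioactive tracer compound (15 mg/kg; 10 mg/mL in saline with 35% ethanol). The 11C tracer was then given via penile vein, followed by 76 min microPET. Animals were then terminated; excised tissues were weighed and gamma-counted with decay correction. Values are SUVs (tissue MBq/g × body weight g / injected MBq).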

[6] = Biodistribution in 50 mg/kg cyclosporin A pretreated Wistar rat parietal/temporal/occipital cortex at 49+/-11 MBq, iv after 80 mins; format: ADME, organism-based; parameters: dose 50 mg/kg, route intravenous; details: in vivo
Bone [7] = test: Biodistribution in Wistar rat bone at 38+/-8 MBq, iv after 80 mins; format: ADME, organism-based, Bone element; details: in vivo
Duodenum [8] = test: Biodistribution in Wistar rat duodenum at 38+/-8 MBq, iv after 80 mins; format: ADME, organism-based; details: in vivo; how it was run: as §2
Liver [9] = test: Biodistribution in 50 mg/kg cyclosporin A pretreated Wistar rat liver at 49+/-11 MBq, iv after 80 mins; format: ADME, organism-based; parameters: dose 50 mg/kg, route intravenous; details: in vivo
Lung = test: Biodistribution in 50 mg/kg cyclosporin A pretreated Wistar rat lung at 49+/-11 MBq, iv after 80 mins; format: ADME, organism-based; parameters: dose 50 mg/kg, route intravenous; details: in vivo
Pons [10] = test: Biodistribution in Wistar rat pons at 38+/-8 MBq, iv after 80 mins; format: ADME, organism-based; details: in vivo
Heart [11] = test: Biodistribution in 50 mg/kg cyclosporin A pretreated Wistar rat heart at 49+/-11 MBq, iv after 80 mins; format: ADME, organism-based; parameters: dose 50 mg/kg, route intravenous; details: in vivo
[12] = Biodistribution in Wistar rat entorhinal cortex at 38+/-8 MBq, iv after 80 mins; format: ADME, organism-based; details: in vivo; how it was run: as §2
[13] = Biodistribution in Wistar rat cingulate cortex at 38+/-8 MBq, iv after 80 mins; format: ADME, organism-based; details: in vivo; how it was run: as §2
Colon [14] = test: Biodistribution in 50 mg/kg cyclosporin A pretreated Wistar rat colon at 49+/-11 MBq, iv after 80 mins; format: ADME, organism-based; parameters: dose 50 mg/kg, route intravenous; details: in vivo
How it was run: (§3)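 Male Wistar rats pretreated via tail vein with saline or cyclosporin A (50 mg/kg, commercial solution), then given the [11C] tracer via penile vein. After microPET scanning the anesthetized rats were killed. Tissues were excised and weighed, and blood was centrifuged into plasma and cells. γ counting with decay correction. Results as SUV (tissue MBq/g × body weight/injected dose).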

Ileum [15] = test: Biodistribution in 50 mg/kg cyclosporin A pretreated Wistar rat ileum at 49+/-11 MBq, iv after 80 mins; format: ADME, organism-based; parameters: dose 50 mg/kg, route intravenous; details: in vivo
Kidney [16] = test: Biodistribution in 50 mg/kg cyclosporin A pretreated Wistar rat kidney at 49+/-11 MBq, iv after 80 mins; format: ADME, organism-based; parameters: dose 50 mg/kg, route intravenous; details: in vivo
Pancreas = test: Biodistribution in Wistar rat pancreas at 38+/-8 MBq, iv after 80 mins; format: ADME, organism-based; details: in vivo; how it was run: as §2
[17] = Biodistribution in 50 mg/kg cyclosporin A pretreated Wistar rat frontal cortex at 49+/-11 MBq, iv after 80 mins; format: ADME, organism-based; parameters: dose 50 mg/kg, route intravenous; details: in vivo
[18] = Biodistribution in 50 mg/kg cyclosporin A pretreated Wistar rat fat at 49+/-11 MBq, iv after 80 mins; format: ADME, organism-based, Adipose tissue; parameters: dose 50 mg/kg, route intravenous; details: in vivo; how it was run: as §3
Hippocampus [19] = test: Biodistribution in Wistar rat hippocampus at 38+/-8 MBq, iv after 80 mins; format: ADME, organism-based; details: in vivo; how it was run: as §2
[20] = Biodistribution in Wistar rat frontal cortex at 38+/-8 MBq, iv after 80 mins; format: ADME, organism-based; details: in vivo; how it was run: as §2
Muscle tissue [21] = test: Biodistribution in 50 mg/kg cyclosporin A pretreated Wistar rat muscle at 49+/-11 MBq, iv after 80 mins; format: ADME, organism-based; parameters: dose 50 mg/kg, route intravenous; details: in vivo
[22] = Biodistribution in Wistar rat trachea at 38+/-8 MBq, iv after 80 mins; format: ADME, organism-based; details: in vivo
[23] = Biodistribution in 50 mg/kg cyclosporin A pretreated Wistar rat trachea at 49+/-11 MBq, iv after 80 mins; format: ADME, organism-based; parameters: dose 50 mg/kg, route intravenous; details: in vivo
Pons [24] = test: Biodistribution in 50 mg/kg cyclosporin A pretreated Wistar rat pons at 49+/-11 MBq, iv after 80 mins; format: ADME, organism-based; parameters: dose 50 mg/kg, route intravenous; details: in vivo
[25] = Biodistribution in Wistar rat fat at 38+/-8 MBq, iv after 80 mins; format: ADME, organism-based, Adipose tissue; details: in vivo; how it was run: as §2
[26] = Biodistribution in Wistar rat red blood cells at 38+/-8 MBq, iv after 80 mins; format: ADME, organism-based, Erythrocyte; details: in vivo
Striatum [27] = test: Biodistribution in 50 mg/kg cyclosporin A pretreated Wistar rat striatum at 49+/-11 MBq, iv after 80 mins; format: ADME, organism-based; parameters: dose 50 mg/kg, route intravenous; details: in vivo
[28] = Biodistribution in Wistar rat amygdala at 38+/-8 MBq, iv after 80 mins; format: ADME, organism-based; details: in vivo
[29] = Biodistribution in 50 mg/kg cyclosporin A pretreated Wistar rat entorhinal cortex at 49+/-11 MBq, iv after 80 mins; format: ADME, organism-based; parameters: dose 50 mg/kg, route intravenous; details: in vivo; how it was run: as §3
Spleen = test: Biodistribution in Wistar rat spleen at 38+/-8 MBq, iv after 80 mins; format: ADME, organism-based; details: in vivo
Liver [30] = test: Biodistribution in Wistar rat liver at 38+/-8 MBq, iv after 80 mins; format: ADME, organism-based; details: in vivo; how it was run: as §2
[31] = Biodistribution in Wistar rat parietal/temporal/occipital cortex at 38+/-8 MBq, iv after 80 mins; format: ADME, organism-based; details: in vivo; how it was run: as §2
[32] = Biodistribution in 50 mg/kg cyclosporin A pretreated Wistar rat bulbus olfactorius at 49+/-11 MBq, iv after 80 mins; format: ADME, organism-based, Olfactory bulb; parameters: dose 50 mg/kg, route intravenous; details: in vivo; how it was run: as §3
Plasma [33] = test: Biodistribution in Wistar rat plasma at 38+/-8 MBq, iv after 60 mins; format: ADME, organism-based; details: in vivo, 1 h
Kidney [34] = test: Biodistribution in Wistar rat kidney at 38+/-8 MBq, iv after 80 mins; format: ADME, organism-based; details: in vivo; how it was run: as §2
[35] = Biodistribution in 50 mg/kg cyclosporin A pretreated Wistar rat cingulate cortex at 49+/-11 MBq, iv after 80 mins; format: ADME, organism-based; parameters: dose 50 mg/kg, route intravenous; details: in vivo; how it was run: as §3
[36] = Biodistribution in 50 mg/kg cyclosporin A pretreated Wistar rat amygdala at 49+/-11 MBq, iv after 80 mins; format: ADME, organism-based; parameters: dose 50 mg/kg, route intravenous; details: in vivo
How it was run: (§4)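 Male Wistar rats pretreated with saline or cyclosporin A (50 mg/kg) via tail vein, then given the [11C] tracer via penile vein. Tissues excised after scanning and weighed. γ counting with decay correction. Results as SUV normalized to body weight and injected dose.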

Bone [37] = test: Biodistribution in 50 mg/kg cyclosporin A pretreated Wistar rat bone at 49+/-11 MBq, iv after 80 mins; format: ADME, organism-based, Bone element; parameters: dose 50 mg/kg, route intravenous; details: in vivo; how it was run: as §4
Cerebellum [38] = test: Biodistribution in 50 mg/kg cyclosporin A pretreated Wistar rat cerebellum at 49+/-11 MBq, iv after 80 mins; format: ADME, organism-based; parameters: dose 50 mg/kg, route intravenous; details: in vivo; how it was run: as §3
[39] = Biodistribution in 50 mg/kg cyclosporin A pretreated Wistar rat red blood cells at 49+/-11 MBq, iv after 80 mins; format: ADME, organism-based, Erythrocyte; parameters: dose 50 mg/kg, route intravenous; details: in vivo
Heart [40] = test: Biodistribution in Wistar rat heart at 38+/-8 MBq, iv after 80 mins; format: ADME, organism-based; details: in vivo; how it was run: as §2
Rattus norvegicus [41] = test: AUC in Wistar rat at 38+/-8 MBq, iv; format: ADME, organism-based, Plasma; details: in vivo; how it was run: as §1
Duodenum [42] = test: Biodistribution in 50 mg/kg cyclosporin A pretreated Wistar rat duodenum at 49+/-11 MBq, iv after 80 mins; format: ADME, organism-based; parameters: dose 50 mg/kg, route intravenous; details: in vivo; how it was run: as §3
Plasma [43] = test: Biodistribution in 50 mg/kg cyclosporin A pretreated Wistar rat plasma at 49+/-11 MBq, iv after 80 mins; format: ADME, organism-based; parameters: dose 50 mg/kg, route intravenous; details: in vivo
[44] = Biodistribution in Wistar rat medulla at 38+/-8 MBq, iv after 80 mins; format: ADME, organism-based, Medulla of organ; details: in vivo; how it was run: as §2
Hippocampus [45] = test: Biodistribution in 50 mg/kg cyclosporin A pretreated Wistar rat hippocampus at 49+/-11 MBq, iv after 80 mins; format: ADME, organism-based; parameters: dose 50 mg/kg, route intravenous; details: in vivo
[46] = Biodistribution in 50 mg/kg cyclosporin A pretreated Wistar rat medulla at 49+/-11 MBq, iv after 80 mins; format: ADME, organism-based, Medulla of organ; parameters: dose 50 mg/kg, route intravenous; details: in vivo
Colon [47] = test: Biodistribution in Wistar rat colon at 38+/-8 MBq, iv after 80 mins; format: ADME, organism-based; details: in vivo; how it was run: as §2
Striatum [48] = test: Biodistribution in Wistar rat striatum at 38+/-8 MBq, iv after 80 mins; format: ADME, organism-based; details: in vivo
Muscle tissue [49] = test: Biodistribution in Wistar rat muscle at 38+/-8 MBq, iv after 80 mins; format: ADME, organism-based; details: in vivo; how it was run: as §2

## COc1ccc(CCN([11CH3])CCCC(C#N)(c2ccc(OC)c(OC)c2)C(C)C)cc1OC (configuration not stated)
Cerebellum [1]
  SUV: 0.052
Rattus norvegicus [2]
  AUC: 110%
[3]
  SUV: 0.038
Plasma [4]
  SUV: 0.13
Ileum [5]
  SUV: 0.49
[6]
  SUV: 0.64
Bone [7]
  SUV: 0.25
Duodenum [8]
  SUV: 0.78
Liver [9]
  SUV: 1.84
Lung
  SUV: 1.95
Pons [10]
  SUV: 0.034
Heart [11]
  SUV: 0.3
[12]
  SUV: 0.027
[13]
  SUV: 0.027
Colon [14]
  SUV: 0.4
Ileum [15]
  SUV: 0.56
Kidney [16]
  SUV: 1.07
Pancreas
  SUV: 0.82
[17]
  SUV: 0.52
[18]
  SUV: 0.5
Hippocampus [19]
  SUV: 0.036
[20]
  SUV: 0.031
Muscle tissue [21]
  SUV: 0.37
[22]
  SUV: 0.35
[23]
  SUV: 0.46
Pons [24]
  SUV: 0.68
[25]
  SUV: 0.38
[26]
  SUV: 0.06
Striatum [27]
  SUV: 0.55
[28]
  SUV: 0.034
[29]
  SUV: 0.59
Spleen
  SUV: 0.93
Liver [30]
  SUV: 1.23
[31]
  SUV: 0.036
[32]
  SUV: 0.57
Plasma [33]
  SUV: 0.18
Kidney [34]
  SUV: 0.61
[35]
  SUV: 0.5
[36]
  SUV: 0.62
Bone [37]
  SUV: 0.38
Cerebellum [38]
  SUV: 0.6
[39]
  SUV: 0.07
Heart [40]
  SUV: 0.24
Rattus norvegicus [41]
  AUC: 100%
Duodenum [42]
  SUV: 0.63
Plasma [43]
  SUV: 0.17
[44]
  SUV: 0.044
Hippocampus [45]
  SUV: 0.54
[46]
  SUV: 0.67
Colon [47]
  SUV: 0.32
Striatum [48]
  SUV: 0.038
Muscle tissue [49]
  SUV: 0.29
